Source: PubChem BioAssay (Broad Institute)
T cruzi growth-1: T. cruzi proliferation inhibition; inhibition, % at 8.34 µM; T. cruzi beta-gal in NIH3T3, GalScreen luminescence, 90 h; hit rate 5.9% among 77,000;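 active means mean inhibition above about 93%, with at least 55% of replicates each passing it, limit read from the data, passing the limit was not always enough; inconclusive means only one of those two conditions holds; inactive means neither condition holds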
IDH1 mut inh: IDH1 R132H (human) inhibition; AID 624101; hit rate 0.18% among 70,000; IDH1 R132H reductase, diaphorase/resazurin fluorescence, 60 min; O75874; inhibition, % at 10 µM; in the data active means inhibition above about 34%; inconclusive means no clear call, values can overlap the other calls; inactive means below about 11%
Target sequence (O75874 whole entry R132H): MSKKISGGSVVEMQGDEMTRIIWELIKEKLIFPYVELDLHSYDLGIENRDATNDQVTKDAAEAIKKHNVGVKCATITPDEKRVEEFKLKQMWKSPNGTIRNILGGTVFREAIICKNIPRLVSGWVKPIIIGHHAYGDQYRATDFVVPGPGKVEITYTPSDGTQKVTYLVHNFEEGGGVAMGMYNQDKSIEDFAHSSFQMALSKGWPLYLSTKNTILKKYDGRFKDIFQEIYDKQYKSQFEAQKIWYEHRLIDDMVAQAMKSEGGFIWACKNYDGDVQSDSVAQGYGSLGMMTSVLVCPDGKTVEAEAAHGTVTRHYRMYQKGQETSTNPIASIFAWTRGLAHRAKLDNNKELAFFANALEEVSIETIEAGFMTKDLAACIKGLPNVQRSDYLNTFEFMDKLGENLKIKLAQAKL
KDM4C inh: inhibitors of human demethylase GASC-1 KDM4C; Q9H3R0; GST-KDM4C 2-372, H3K9me3 peptide, LANCE TR-FRET; inhibition, % at 12.5 µM; hit rate 0.15% among 96,000; AID 720574;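 active means mean replicate inhibition above about 25%, with at least 55% of replicates also reaching it, limit read from the data, passing the limit was not always enough; inconclusive means only one of those two conditions met; inactive means neither condition met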
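Material: GST-tagged GASC-1 (JMJD2C) catalytic fragment, aa 2-372. Input: enzyme final amount 10 nM. Medium: HEPES buffer, pH 7.5, plus ascorbate. Reagent: H3K9me3 peptide substrate, Fe(II), 2-oxoglutarate. Doses: single dose. Times: reaction 30 min RT, detection step 1 h RT. Measured by: LANCE TR-FRET. Evaluation: Fall in 671/618 emission ratio as inhibition.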
T cruzi growth-2: Trypanosoma cruzi proliferation inhibition | shares compounds with T cruzi growth-1 | T. cruzi beta-gal in NIH3T3, GalScreen luminescence, 90 h | inhibition, % at 8.35 µM | hit rate 72% among 5,600;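 active means mean replicate inhibition above about 95% and at least 55% of replicates individually reaching it, limit read from the data; inconclusive means only one of the two criteria is met; inactive means neither criterion is met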
T cruzi growth-3: blocks T. cruzi growth in NIH3T3 host cells; shares compounds with T cruzi growth-1; T. cruzi beta-gal in NIH3T3, GalScreen luminescence, 90 h; inhibition, % at 2.09 µM; hit rate 21% among 5,600;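 active means mean inhibition above about 95%, with at least 55% of replicates also reaching it, limit read from the data; inconclusive means meets just one of the two conditions; inactive means meets neither condition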
3T3 cytotox: cytotoxicity in mouse NIH/3T3 fibroblasts. shares compounds with T cruzi growth-1. cytotoxicity (signal decrease), % at 8.35 µM. NIH/3T3 viability, CellTiter-Glo ATP luminescence, 90 h. hit rate 14% among 5,600;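 active means mean signal decrease across replicates above about 35% based on untreated-well scatter, with enough replicates individually passing, limit read from the data; inconclusive means no rule stated though some were filed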
NIH3T3 tox 2: NIH/3T3 (mouse) viability loss. inhibition, % at 24.9 µM. hit rate 56% among 5,600. NIH/3T3 viability, CellTiter-Glo ATP luminescence, 90 h. AID 651744. shares compounds with T cruzi growth-1;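 active means mean loss of cell viability signal at or above a set limit, and enough replicates individually reaching it; inconclusive means meets only the mean limit or only the replicate share; inactive means meets neither condition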
Numbers stand for hits; – = inactive; ? = inconclusive; · = not tested or not shown. The entries come from a sample that favours hits as a whole.

SMILES	T cruzi growth-1	IDH1 mut inh	KDM4C inh	T cruzi growth-2	T cruzi growth-3	3T3 cytotox	NIH3T3 tox 2
C/C=C/c1ccc2c(c1)O[C@@H](CN(C)S(=O)(=O)c1ccccc1OC)[C@H](C)CN([C@@H](C)CO)S2(=O)=O	116	–	–	107	–	44	56
C[C@@H]1CN([C@H](C)CO)S(=O)(=O)c2ccc(C#Cc3ccccn3)cc2O[C@H]1CN(C)Cc1ccc(F)cc1	126.7	–	–	103.8	–	–	92.6
CCOc1cccc(-c2nnc(SCC(=O)Nc3cccc(Cl)c3C)n2C)c1	·	–	·	·	·	·	·
CN1C(=O)c2cc(NC(=O)c3ccc(F)cc3)ccc2OC[C@H]2O[C@@H](CC(=O)NCC3CCCCC3)CC[C@H]21	100.9	·	–	112.8	–	38.7	60.6
Cc1cccc(S(=O)(=O)N2CCCCN3[C@H](CO)[C@H](c4ccc(-c5cccnc5)cc4)[C@H]3C2)c1	–	·	–	·	·	·	·
Cc1cccc(OCCCC(=O)Nc2ccccc2[N+](=O)[O-])c1C	·	–	·	·	·	·	·
C[C@@H]1CN([C@H](C)CO)C(=O)c2cc(N(C)C)ccc2O[C@H]1CN(C)Cc1ccc(C(=O)Nc2ccccc2N)cc1	–	·	–	·	·	·	·
Cc1ccc2oc(-c3cccc(NC(=O)COc4ccccc4C)c3C)nc2c1	·	–	·	·	·	·	·
CCc1ccccc1N(CC(=O)NC)S(C)(=O)=O	·	–	·	·	·	·	·
CN1C(=O)c2cc(NC(=O)Cc3cccs3)ccc2OC[C@@H]2O[C@@H](CC(=O)N[C@H]3CCN(Cc4ccccc4)C3)CC[C@H]21	–	·	–	·	·	·	·
COc1ccc(S(=O)(=O)N(C)C[C@H]2OCCCC[C@@H](C)Oc3ccc(NS(=O)(=O)c4ccc(F)cc4)cc3C(=O)N([C@H](C)CO)C[C@H]2C)cc1	114	–	–	106	–	–	–
COCC(=O)N1CC[C@H]2[C@@H]1c1cc(-c3cccc(F)c3)ccc1N(C)[C@H]2CO	–	·	–	·	·	·	·
C[C@@H]1CN([C@H](C)CO)C(=O)c2cc(C#CCc3ccccc3)cnc2O[C@H]1CN(C)C(=O)C1CCCCC1	–	–	–	·	·	·	·
O=C(CCCCC(=O)NN=C1CCCCCC1)NO	·	–	·	·	·	·	·
COc1ccc(NC(=O)N(C)C[C@H]2OCc3cnnn3CCCC(=O)N([C@H](C)CO)C[C@@H]2C)c(OC)c1	–	–	–	·	·	·	·
CS(=O)(=O)N(CC(=O)Nc1ccc2ccccc2c1)c1ccc(Cl)cc1Cl	·	–	·	·	·	·	·
Cc1ccc(-c2ccc3c(c2)O[C@H](CN(C)Cc2cccnc2)[C@H](C)CN([C@@H](C)CO)S3(=O)=O)cc1	107.5	–	–	96.9	–	45.6	95.4
CC(C)CC#Cc1cnc2c(c1)C(=O)N([C@@H](C)CO)C[C@H](C)[C@@H](CN(C)Cc1ccc3c(c1)OCO3)O2	–	–	–	·	·	·	·
CCc1c(O)nc(SCC(=O)N(c2ccccc2)c2ccccc2)[nH]c1=O	·	–	·	·	·	·	·
Cc1ccc(S(=O)(=O)Nc2cccc3c2O[C@@H](CN(C)Cc2ccc(C(F)(F)F)cc2)[C@@H](C)CN([C@@H](C)CO)C3=O)cc1	–	–	–	·	·	·	·
COc1cccc(-c2cc(C#N)c(NC(=O)c3cccc([N+](=O)[O-])c3)o2)c1	·	–	·	·	·	·	·
CC(=O)NC[C@@H]1[C@@H](c2ccc(-c3ccccc3)cc2)[C@H](CO)N1C(=O)C1CC1	99	·	–	–	–	–	–
Cc1cc(NC(=O)CCCN2C(=O)c3cccc4cccc(c34)C2=O)n(-c2ccccc2)n1	·	–	·	·	·	·	·
CCc1cccc(C)c1NC(=O)CSc1nnc(-c2cccnc2)n1C	·	–	·	·	·	·	·
CC(C)CC#Cc1ccc2c(c1)O[C@@H](CN(C)C(=O)c1ccncc1)[C@H](C)CN([C@@H](C)CO)S2(=O)=O	–	–	–	·	·	·	·
SMILES	T cruzi growth-1	IDH1 mut inh	KDM4C inh	T cruzi growth-2	T cruzi growth-3	3T3 cytotox	NIH3T3 tox 2
COc1cccc(-c2ccc([C@@H]3[C@@H](CO)N4CCCCN(CC5CCOCC5)C[C@@H]34)cc2)c1	98	·	·	99	–	–	54
Cc1cc(C2(O)CSc3nc4cc(C(F)(F)F)ccc4n32)ccc1Cl (configuration not stated)	·	–	·	·	·	·	·
CO[C@H](CN(C)C(=O)Nc1ccc(Cl)cc1)[C@@H](C)CN(Cc1ccccc1Cl)[C@H](C)CO	102	–	–	106	–	–	77
C[C@@H]1CN([C@@H](C)CO)C(=O)CCCn2cc(nn2)CO[C@H]1CN(C)Cc1ccc(Cl)c(Cl)c1	135	–	–	–	–	–	–
C[C@H](CO)N1C[C@H](C)[C@H](CN(C)C(=O)c2ccncc2)Oc2cc(C3=CCCC3)ccc2S1(=O)=O	?	–	–	98.9	–	–	–
CC(C)CC#Cc1cnc2c(c1)C(=O)N([C@@H](C)CO)C[C@@H](C)[C@@H](CN(C)C(=O)C1CCCCC1)O2	–	–	–	·	·	·	·
C[C@@H]1CN([C@H](C)CO)C(=O)c2cccc(NC(=O)c3ccncc3)c2O[C@H]1CN(C)CC1CC1	–	–	–	·	·	·	·
COc1cccc(-c2ccc([C@H]3[C@H](C#N)N(C(=O)Cc4ccncc4)[C@H]3CO)cc2)c1	?	·	–	101.8	–	–	52.2
O=C(C[C@@H]1C[C@H]2c3cc(NS(=O)(=O)c4ccc(F)cc4)ccc3O[C@H]2[C@@H](CO)O1)N1CCc2ccccc2C1	117.4	–	–	–	–	–	–
C[C@H](CO)N1C[C@H](C)[C@H](CN(C)S(=O)(=O)c2ccc(Cl)cc2)Oc2ccc(NS(=O)(=O)c3ccc(F)cc3)cc2C1=O	?	–	–	98.3	–	40.4	?
C[C@H](CO)N1C[C@H](C)[C@@H](CN(C)CC2CC2)Oc2c(NC(=O)c3ccncc3)cccc2C1=O	102	–	·	–	–	–	?
O=C(O)C1CC(O)CN1S(=O)(=O)c1ccc(Cl)cc1 (configuration not stated)	·	–	·	·	·	·	·
N#C[C@H]1[C@H](c2ccc(C3=CCCCC3)cc2)[C@H](CO)N1C(=O)NC1CCCC1	·	·	–	·	·	·	·
C[C@H](CO)N1C[C@H](C)[C@@H](CN(C)Cc2ccc(-c3ccccc3)cc2)Oc2ccc(NC(=O)Nc3cccc4ccccc34)cc2C1=O	101.6	·	–	106.2	–	–	–
Cc1sc2nc(-c3ccccc3O)[nH]c(=O)c2c1C	·	–	·	·	·	·	·
C[C@H]1CN([C@@H](C)CO)C(=O)Cc2cc(NC(=O)Nc3cccc4ccccc34)ccc2O[C@@H]1CN(C)Cc1ccc2c(c1)OCO2	–	–	–	·	·	·	·
Cc1ccccc1-c1ccc([C@H]2[C@@H](CO)N3CCCCN(C(=O)c4cccnc4)C[C@H]23)cc1	99	·	–	97	–	–	–
Cc1cc(-c2ccccc2)nc(SCC(=O)Nc2ccc(I)cc2)n1	·	–	·	·	·	·	·
CCCC#Cc1cnc2c(c1)C(=O)N([C@H](C)CO)C[C@H](C)[C@@H](CN(C)Cc1ccccc1F)O2	–	–	–	·	·	·	·
COc1ccc(S(=O)(=O)Nc2ccc3c(c2)C(=O)N([C@H](C)CO)C[C@H](C)[C@@H](CN(C)C(=O)Nc2ccc(C(F)(F)F)cc2)OCCCC[C@H](C)O3)cc1	101	·	·	109	116	–	–
